Measurements: ChEMBL document CHEMBL2062435, “Synthesis and in vitro antibacterial activity of gemifloxacin derivatives containing a substituted benzyloxime moiety” (2012)

Test system: Enterococcus faecium
Test: Antimicrobial activity against Enterococcus faecium 10-5 after 18-24 hrs by two-fold serial dilution method
Type: functional
How it was run: (§1)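 Agar-medium twofold serial dilution against Gram-positive and Gram-negative strains; MIC taken as the lowest compound concentration giving complete inhibition of bacterial growth after incubation at 35 °C for 18-24 h.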

Compound	MIC [µg/mL]
COc1ccc(CO/N=C2\CN(c3nc4c(cc3F)c(=O)c(C(=O)O)cn4C3CC3)CC2CN)c([N+](=O)[O-])c1OC.CS(=O)(=O)O (racemic)	4

Test system: Staphylococcus epidermidis
Test: Antimicrobial activity against extended spectrum beta-lactamases-producing methicillin-sensitive Staphylococcus epidermidis 10-11 after 18-24 hrs by two-fold serial dilution method
Type: functional
How it was run: as §1

Compound	MIC [µg/mL]
COc1ccc(CO/N=C2\CN(c3nc4c(cc3F)c(=O)c(C(=O)O)cn4C3CC3)CC2CN)c([N+](=O)[O-])c1OC.CS(=O)(=O)O (racemic)	4

Test system: Enterococcus faecalis
Test: Antimicrobial activity against Enterococcus faecalis 10-7 after 18-24 hrs by two-fold serial dilution method
Type: functional
How it was run: as §1

Compound	MIC [µg/mL]
COc1ccc(CO/N=C2\CN(c3nc4c(cc3F)c(=O)c(C(=O)O)cn4C3CC3)CC2CN)c([N+](=O)[O-])c1OC.CS(=O)(=O)O (racemic)	2

Test system: Escherichia coli
Test: Antimicrobial activity against extended spectrum beta-lactamases-producing Escherichia coli 10-3 after 18-24 hrs by two-fold serial dilution method
Type: functional
How it was run: as §1

Compound	MIC [µg/mL]
COc1ccc(CO/N=C2\CN(c3nc4c(cc3F)c(=O)c(C(=O)O)cn4C3CC3)CC2CN)c([N+](=O)[O-])c1OC.CS(=O)(=O)O (racemic)	> 128

Test system: Klebsiella pneumoniae
Test: Antimicrobial activity against Klebsiella pneumoniae 10-3 after 18-24 hrs by two-fold serial dilution method
Type: functional
How it was run: as §1

Compound	MIC [µg/mL]
COc1ccc(CO/N=C2\CN(c3nc4c(cc3F)c(=O)c(C(=O)O)cn4C3CC3)CC2CN)c([N+](=O)[O-])c1OC.CS(=O)(=O)O (racemic)	8

Test system: Klebsiella pneumoniae
Test: Antimicrobial activity against extended spectrum beta-lactamases-producing Klebsiella pneumoniae 10-1 after 18-24 hrs by two-fold serial dilution method
Type: functional
How it was run: as §1

Compound	MIC [µg/mL]
COc1ccc(CO/N=C2\CN(c3nc4c(cc3F)c(=O)c(C(=O)O)cn4C3CC3)CC2CN)c([N+](=O)[O-])c1OC.CS(=O)(=O)O (racemic)	> 128

Test system: Streptococcus pneumoniae
Test: Antimicrobial activity against extended spectrum beta-lactamases-producing Streptococcus pneumoniae 10-4 after 18-24 hrs by two-fold serial dilution method
Type: functional
How it was run: as §1

Compound	MIC [µg/mL]
COc1ccc(CO/N=C2\CN(c3nc4c(cc3F)c(=O)c(C(=O)O)cn4C3CC3)CC2CN)c([N+](=O)[O-])c1OC.CS(=O)(=O)O (racemic)	4

Test system: Escherichia coli
Test: Antimicrobial activity against Escherichia coli 10-1 after 18-24 hrs by two-fold serial dilution method
Type: functional
How it was run: as §1

Compound	MIC [µg/mL]
COc1ccc(CO/N=C2\CN(c3nc4c(cc3F)c(=O)c(C(=O)O)cn4C3CC3)CC2CN)c([N+](=O)[O-])c1OC.CS(=O)(=O)O (racemic)	> 128

Test system: Staphylococcus aureus
Test: Antimicrobial activity against Staphylococcus aureus ATCC […] after 18-24 hrs by two-fold serial dilution method
Type: functional
How it was run: as §1

Compound	MIC [µg/mL]
COc1ccc(CO/N=C2\CN(c3nc4c(cc3F)c(=O)c(C(=O)O)cn4C3CC3)CC2CN)c([N+](=O)[O-])c1OC.CS(=O)(=O)O (racemic)	0.06

Test system: Staphylococcus epidermidis
Test: Antimicrobial activity against extended spectrum beta-lactamases-producing methicillin-resistant Staphylococcus epidermidis 10-10 after 18-24 hrs by two-fold serial dilution method
Type: functional
How it was run: (§2)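 Agar twofold serial dilution MIC against clinical isolates. MIC was taken as the lowest concentration giving complete inhibition of bacterial growth after incubation at 35 °C for 18-24 h.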

Compound	MIC [µg/mL]
COc1ccc(CO/N=C2\CN(c3nc4c(cc3F)c(=O)c(C(=O)O)cn4C3CC3)CC2CN)c([N+](=O)[O-])c1OC.CS(=O)(=O)O (racemic)	2

Test system: Staphylococcus aureus
Test: Antimicrobial activity against extended spectrum beta-lactamases-producing methicillin-sensitive Staphylococcus aureus 10-14 after 18-24 hrs by two-fold serial dilution method
Type: functional
How it was run: as §1

Compound	MIC [µg/mL]
COc1ccc(CO/N=C2\CN(c3nc4c(cc3F)c(=O)c(C(=O)O)cn4C3CC3)CC2CN)c([N+](=O)[O-])c1OC.CS(=O)(=O)O (racemic)	0.06

Test system: Pseudomonas aeruginosa
Test: Antimicrobial activity against Pseudomonas aeruginosa 10-12 after 18-24 hrs by two-fold serial dilution method
Type: functional
How it was run: as §1

Compound	MIC [µg/mL]
COc1ccc(CO/N=C2\CN(c3nc4c(cc3F)c(=O)c(C(=O)O)cn4C3CC3)CC2CN)c([N+](=O)[O-])c1OC.CS(=O)(=O)O (racemic)	0.06

Test system: Escherichia coli
Test: Antimicrobial activity against Escherichia coli ATCC 25922 after 18-24 hrs by two-fold serial dilution method
Type: functional
How it was run: as §1

Compound	MIC [µg/mL]
COc1ccc(CO/N=C2\CN(c3nc4c(cc3F)c(=O)c(C(=O)O)cn4C3CC3)CC2CN)c([N+](=O)[O-])c1OC.CS(=O)(=O)O (racemic)	0.5

Test system: Escherichia coli
Test: Antimicrobial activity against extended spectrum beta-lactamases-producing Escherichia coli 10-4 after 18-24 hrs by two-fold serial dilution method
Type: functional
How it was run: as §1

Compound	MIC [µg/mL]
COc1ccc(CO/N=C2\CN(c3nc4c(cc3F)c(=O)c(C(=O)O)cn4C3CC3)CC2CN)c([N+](=O)[O-])c1OC.CS(=O)(=O)O (racemic)	8

Test system: Pseudomonas aeruginosa
Test: Antimicrobial activity against extended spectrum beta-lactamases-producing Pseudomonas aeruginosa 10-15 after 18-24 hrs by two-fold serial dilution method
Type: functional
How it was run: as §1

Compound	MIC [µg/mL]
COc1ccc(CO/N=C2\CN(c3nc4c(cc3F)c(=O)c(C(=O)O)cn4C3CC3)CC2CN)c([N+](=O)[O-])c1OC.CS(=O)(=O)O (racemic)	4

Test system: Pseudomonas aeruginosa
Test: Antimicrobial activity against extended spectrum beta-lactamases-producing Pseudomonas aeruginosa 10-5 after 18-24 hrs by two-fold serial dilution method
Type: functional
How it was run: as §1

Compound	MIC [µg/mL]
COc1ccc(CO/N=C2\CN(c3nc4c(cc3F)c(=O)c(C(=O)O)cn4C3CC3)CC2CN)c([N+](=O)[O-])c1OC.CS(=O)(=O)O (racemic)	8

Test system: Staphylococcus aureus
Test: Antimicrobial activity against extended spectrum beta-lactamases-producing methicillin-sensitive Staphylococcus aureus 10-13 after 18-24 hrs by two-fold serial dilution method
Type: functional
How it was run: as §1

Compound	MIC [µg/mL]
COc1ccc(CO/N=C2\CN(c3nc4c(cc3F)c(=O)c(C(=O)O)cn4C3CC3)CC2CN)c([N+](=O)[O-])c1OC.CS(=O)(=O)O (racemic)	1

Test system: Staphylococcus epidermidis
Test: Antimicrobial activity against extended spectrum beta-lactamases-producing methicillin-resistant Staphylococcus epidermidis 10-13 after 18-24 hrs by two-fold serial dilution method
Type: functional
How it was run: as §2

Compound	MIC [µg/mL]
COc1ccc(CO/N=C2\CN(c3nc4c(cc3F)c(=O)c(C(=O)O)cn4C3CC3)CC2CN)c([N+](=O)[O-])c1OC.CS(=O)(=O)O (racemic)	0.5
